Assay outcomes deposited in PubChem by several laboratories.
Most compounds without a hit are left out; they make up all but 2.2% or so of the library.
NR2E3 ag-1: activates human NR2E3 receptor; CHO-S Gal4-NCOR/VP16-NR2E3 two-hybrid, luciferase; hit rate 0.35% among 360,000; inhibition of corepressor binding, % at 3.98 µM; Q9Y5X4;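 active = inhibition above the mean of all tested compounds plus 3 SD, cut at about 70% in these data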;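 also: 0% = DMSO with NR2E3 transfected cells and 100% = cells lacking NR2E3 construct; higher means lower luciferase signal from less NR2E3 corepressor binding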
Target sequence (Q9Y5X4 whole entry, looked up, the tested form may be a part): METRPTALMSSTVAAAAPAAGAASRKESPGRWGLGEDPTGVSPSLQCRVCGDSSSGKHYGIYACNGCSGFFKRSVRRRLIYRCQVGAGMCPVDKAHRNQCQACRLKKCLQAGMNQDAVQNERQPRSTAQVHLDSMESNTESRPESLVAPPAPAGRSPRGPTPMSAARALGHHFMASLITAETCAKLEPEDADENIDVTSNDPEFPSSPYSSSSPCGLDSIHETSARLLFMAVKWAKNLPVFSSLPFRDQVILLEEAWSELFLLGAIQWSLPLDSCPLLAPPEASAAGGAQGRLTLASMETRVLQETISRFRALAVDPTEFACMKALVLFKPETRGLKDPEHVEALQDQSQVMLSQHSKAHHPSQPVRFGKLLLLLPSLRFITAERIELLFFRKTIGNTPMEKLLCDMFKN
miR122 inh: blocks miR-122 activity in Huh7 sensor cells; AID 602342; Huh7 miR-122 Renilla luciferase sensor, 48 h; neutral wells = 0, positive control = 100; activation (reporter increase), % at 12.5 µM; hit rate 0.3% among 340,000;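 active = mean replicate activation score at least 90 and every replicate individually at or above 90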;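 also: higher luciferase means less miR-122 activity so hits act as miR-122 inhibitors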
NR2E3 ag-2: activates human photoreceptor nuclear receptor NR2E3; Q9Y5X4; GST-NR2E3/biotin-RetCOR TR-FRET, 1536-well; inhibition of corepressor binding, % at 4.78 µM; hit rate 0.12% among 320,000; AID 2300;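 active = percent inhibition above the cutoff of mean plus 3 SD of all tested compounds, set per screening campaign, cut at about 20% in these data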;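 also: 0% = DMSO wells and 100% = biotin wells as full block of FRET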
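System: GST-NR2E3 and biotin-RetCOR proteins; probe or stimulus: 7 nM biotin-RetCOR; doses: compound at 4.8 µM, single dose; schedule: Compound–protein incubation for 5 h at 4 °C; detection: time-resolved FRET; read-out: percent inhibition; controls: biotin wells as high control, 0.6% DMSO wells as low control; format: 1536-well plates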
697 NFkB inh: lowers PMA/ionomycin-induced NF-kB signal in 697 B cells | inhibition, % at 4 µM | hit rate 0.33% among 330,000 | AID 435022 | 697 B-cell NF-kB luciferase reporter, 16 h; in the data active = inhibition above about 35%
FGF22 binding: binders of recombinant human FGF22 by thermal shift | Q9HCT0 | SYPRO orange fluorescence; percent of sucrose octasulfate shift, DMSO zero | activity (Tm shift, normalised), % at 9.99 µM | hit rate 1.5% among 340,000;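 active = mean Tm shift, scaled 0 neutral to 100 positive control, at about 1.3% or above, every replicate too, limit read from the data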
Target sequence (Q9HCT0 whole entry, looked up): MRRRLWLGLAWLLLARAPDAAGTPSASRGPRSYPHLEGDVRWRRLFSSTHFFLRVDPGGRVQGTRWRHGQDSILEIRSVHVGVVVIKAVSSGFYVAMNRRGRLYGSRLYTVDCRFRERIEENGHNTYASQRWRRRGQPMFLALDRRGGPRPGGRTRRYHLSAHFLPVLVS
Jurkat NFkB inh: inhibitors of the PMA/ionomycin-induced NF-kB reporter in Jurkat cells; PMA/ionomycin-induced NF-kB luciferase reporter, luminescence; inhibition, % at 4 µM; hit rate 0.53% among 330,000; AID 435003; in the data active = inhibition above about 50%
Jurkat NFkB conf: inhibitors of the PMA/ionomycin-induced NF-kB reporter in Jurkat cells, retest; inhibition, % at 4 µM; shares compounds with Jurkat NFkB inh; hit rate 27% among 2,700; Jurkat NF-kB luciferase, 16 h;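 active = inhibition reaching about 45% at 4 µM in either replicate, limit read from the data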;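 also: plate controls were PMA/ionomycin stimulated DMSO wells for no effect and unstimulated DMSO wells for full effect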
Starred values were filed as active, the others as inactive; [ ] = dose if it differs, or a comment.

For COc1cc(CCC(=O)Nc2nnc(C)s2)cc(OC)c1OC the results were NR2E3 ag-1 -50, NR2E3 ag-2 -3, 697 NFkB inh -36, FGF22 binding 0, Jurkat NFkB inh 52* and Jurkat NFkB conf 27.
`C[C@H](CO)N1C[C@H](C)[C@@H](CN(C)C(=O)c2ccccn2)Oc2ncc(C3=CCCC3)cc2C1=O` gave miR122 inh 23[16.7 µM] and FGF22 binding 0.
For CCc1ccc(-c2nnn(CCC#N)n2)cc1 the results were NR2E3 ag-1 -34, miR122 inh -1, NR2E3 ag-2 3, 697 NFkB inh -2, FGF22 binding 1 and Jurkat NFkB inh -19.
For Cc1ccc2c(c1)Sc1c(ccc3ccccc13)N2 the results were NR2E3 ag-1 -127, miR122 inh 15, NR2E3 ag-2 -1, 697 NFkB inh -219, FGF22 binding 0, Jurkat NFkB inh -171 and Jurkat NFkB conf -28.
Screening O=C(C[C@H]1C[C@@H]2c3cc(NC(=O)Nc4ccc(C(F)(F)F)cc4)ccc3O[C@@H]2[C@@H](CO)O1)NCc1ccccn1 returned miR122 inh 2[16.7 µM] and FGF22 binding 0.
`CCn1ncc(C2=NOC(C(=O)NCc3ccc(Cl)cc3)C2)c1C` (stereo not given) gave NR2E3 ag-1 -2, miR122 inh 28, NR2E3 ag-2 1, 697 NFkB inh -60, Jurkat NFkB inh 74* and Jurkat NFkB conf 50*.
For COc1ccc(/C=C2\CN(Cc3ccccc3)C/C(=C\c3ccc(OC)c(O)c3)C2=O)cc1O the results were NR2E3 ag-1 -32, miR122 inh -16, NR2E3 ag-2 -1, 697 NFkB inh -65, FGF22 binding 0, Jurkat NFkB inh 53* and Jurkat NFkB conf 10.
Screening O=C(Nc1cccc(C(F)(F)F)c1)c1sc(Cl)nc1C(F)(F)F returned NR2E3 ag-1 -10, miR122 inh -15, NR2E3 ag-2 -1, 697 NFkB inh -207, FGF22 binding 0, Jurkat NFkB inh 97* and Jurkat NFkB conf 71*.
For Cc1ccc(Nc2nc(-c3c(C)nc4ncccn34)cs2)cc1 the results were NR2E3 ag-1 17, miR122 inh 41, NR2E3 ag-2 2, 697 NFkB inh 20, Jurkat NFkB inh 68* and Jurkat NFkB conf 49*.
COc1ccc(C)cc1NC(=O)Cc1c(C(=O)O)n(C)c2ccccc12 was read as NR2E3 ag-1 -9, miR122 inh -2, NR2E3 ag-2 0, 697 NFkB inh 19, FGF22 binding 1 and Jurkat NFkB inh 1.
O=C(c1cc(-c2cccc(O)c2)on1)N1CCCCC1 was read as NR2E3 ag-1 -107, miR122 inh 7, NR2E3 ag-2 1, 697 NFkB inh -184, FGF22 binding 0, Jurkat NFkB inh -160 and Jurkat NFkB conf -88.
Screening C=C(C)COc1ccc(-c2[nH]ncc2-c2ccc(OC)c(OC)c2)c(O)c1 returned NR2E3 ag-1 -71, miR122 inh 7, NR2E3 ag-2 2, 697 NFkB inh -60, Jurkat NFkB inh 64* and Jurkat NFkB conf 62*.
CCCC#Cc1ccc2c(c1)O[C@@H](CN(C)C(C)=O)[C@@H](C)CN([C@H](C)CO)S2(=O)=O was read as miR122 inh 3[16.7 µM] and FGF22 binding -1.
`COC(=O)/C=C/c1ccccc1S(=O)(=O)N(Cc1ccccc1)Cc1ccco1` gave NR2E3 ag-1 -45, miR122 inh 64, NR2E3 ag-2 0, 697 NFkB inh -90, Jurkat NFkB inh 56* and Jurkat NFkB conf 7.
`CCOC(=O)c1c(C)[nH]c(C(C)=O)c1C` gave NR2E3 ag-1 10, miR122 inh 4, NR2E3 ag-2 4, 697 NFkB inh 7 and Jurkat NFkB inh 13.
`Cc1cc(C)cc(NC(=O)[C@H](Cc2c[nH]c3ccccc23)NC(=O)[C@@H]2Cc3ccccc3CN2)c1` gave NR2E3 ag-1 -37, miR122 inh 3, NR2E3 ag-2 -2, 697 NFkB inh -17, FGF22 binding 0 and Jurkat NFkB inh -10.
`COc1ccc(Nc2ncnc3scc(-c4ccc(OC)cc4)c23)cc1` gave NR2E3 ag-1 -33, NR2E3 ag-2 5, 697 NFkB inh -46, FGF22 binding 0, Jurkat NFkB inh 52* and Jurkat NFkB conf 22.
`CC(=O)Nc1ccc(NC(=O)CSC2=NS(=O)(=O)c3cc(F)ccc3N2)cc1` gave NR2E3 ag-1 5, miR122 inh -2, NR2E3 ag-2 -2, 697 NFkB inh 2, FGF22 binding 1 and Jurkat NFkB inh 12.
Screening Cc1cc(NC(=O)CSc2nc(C3CC3)nc3sc(C)c(C)c23)no1 returned NR2E3 ag-1 -1, miR122 inh 13, NR2E3 ag-2 5, 697 NFkB inh -55, Jurkat NFkB inh 51* and Jurkat NFkB conf 7.
Cc1ccc(C(=O)/C=C/Nc2ccc([N+](=O)[O-])cc2Br)cc1 was read as NR2E3 ag-1 -99, miR122 inh 1, NR2E3 ag-2 -2, 697 NFkB inh -187, Jurkat NFkB inh -165 and Jurkat NFkB conf -41.
Screening O=C(NN=Cc1c(O)ccc2ccccc12)c1ccc2c(c1)OCO2 returned NR2E3 ag-1 -30, 697 NFkB inh -16, FGF22 binding 0, Jurkat NFkB inh 67* and Jurkat NFkB conf 82*.
For Cc1noc(C)c1NC(=O)N(C)C[C@H]1Oc2ccc(NC(=O)CCCCCC(=O)Nc3ccccc3N)cc2C(=O)N([C@@H](C)CO)C[C@@H]1C the results were miR122 inh 1[16.7 µM] and FGF22 binding 0.
`CC1CCc2nc3sc4c(c3c(N)c2C1)CCCC4` (stereo not given) gave NR2E3 ag-1 -57, NR2E3 ag-2 -2, 697 NFkB inh -98 and Jurkat NFkB inh -78.
For Nc1cc(S(=O)(=O)Nc2ccc(Br)cc2)ccc1Cl the results were NR2E3 ag-1 -29, NR2E3 ag-2 -4, 697 NFkB inh 5, FGF22 binding 0 and Jurkat NFkB inh 6.
`Cc1c(C(=O)OC2CCCC2)[nH]c2c1C(=O)CC(c1ccco1)C2` (stereo not given) gave NR2E3 ag-1 32, miR122 inh inconclusive, NR2E3 ag-2 1, 697 NFkB inh -32, FGF22 binding 0, Jurkat NFkB inh 67* and Jurkat NFkB conf 57*.
`COc1ccc2nc3oc(C(=O)NC4CCN(Cc5ccccc5)CC4)cc3cc2c1` gave NR2E3 ag-1 -8, miR122 inh -5, NR2E3 ag-2 -1, 697 NFkB inh -38, Jurkat NFkB inh 63* and Jurkat NFkB conf 22.
Cc1cccc(N2CCCC2=Nc2ccc(Br)cc2C#N)c1 was read as NR2E3 ag-1 8, miR122 inh 2, NR2E3 ag-2 2, 697 NFkB inh 6, Jurkat NFkB inh 62* and Jurkat NFkB conf 9.
For COc1ccc(OC)c(C2CC(=O)c3c([nH]c(C(=O)OCC4CCCO4)c3C)C2)c1 (stereo not given) the results were NR2E3 ag-1 4, miR122 inh 11, NR2E3 ag-2 -4, 697 NFkB inh 8, FGF22 binding 0 and Jurkat NFkB inh 0.
